# Experimental data from different studies.
# Lines come from different studies, so protocols differ.
# DYRK1A: Dual specificity tyrosine-phosphorylation-regulated kinase 1A (DYRK1A, Homo sapiens, UniProt Q13627)
# NPY2R: Neuropeptide Y receptor type 2 (NPY2R, Homo sapiens, UniProt P49146)
# PDGFRB: Platelet-derived growth factor receptor beta (PDGFRB, Homo sapiens, UniProt P09619)
SMILES,target,assay,setting,measurement,value
CC(C)(C)C1CCc2c(C(=O)N/N=C/c3ccsc3)csc2C1 (stereo not shown),DYRK1A,"enzyme activity, inhibitor, ADP detection",10 µM,inhibition,23.1%
C#Cc1cc(-c2cc(Nc3nc(N[C@@H](C)c4ccc(F)cn4)ncc3Cl)n[nH]2)ccc1C=O,"Homeodomain-interacting protein kinase 2 (HIPK2, Homo sapiens, UniProt Q9H2X6)","enzyme activity, inhibitor",0.2 µM,inhibition,40.4%
Cc1nc(Sc2nc(C)nc3sc4c(c23)CCC4)c2c3c(sc2n1)CCC3,DYRK1A,"enzyme activity, inhibitor, ADP detection",10 µM,inhibition,47.4%
CCN1/C(=C/C(C)=O)Sc2ccc(F)cc21,NPY2R,"ligand displacement, radioligand",10 µM,inhibition,0%
N#Cc1ccc(NC(=O)Nc2ccccc2)cc1,PDGFRB,"cell-free assay, competition with immobilised ligand",25 µM,inhibition,67%
Nc1cc(-c2ccncc2)cs1,DYRK1A,"enzyme activity, inhibitor, ADP detection",10 µM,inhibition,25.6%
C1=C/COCc2cc(ccc2OCCN2CCCC2)Nc2nccc(n2)-c2cccc(c2)COC/1,"Myosin light chain kinase 2, skeletal/cardiac muscle (MYLK2, Homo sapiens, UniProt Q9H1R3)",binding,0.1 µM,remaining binding,76%
CC1(C)Oc2ccc3ccc(=O)oc3c2C/C1=N/O,DYRK1A,"enzyme activity, inhibitor, ADP detection",10 µM,inhibition,38.6%
COc1ccc2oc(-c3ccc4nc(N)oc4c3)c/c(=N\c3ccccc3NC(=O)CCN)c2c1,PDGFRB,binding,1 µM,remaining binding,107%
Nc1ncnc2c1ncn2[C@@H]1O[C@H](COP(=O)(O)OP(=O)(O)OP(=O)(O)O)[C@@H](O)[C@H]1O,"Inositol-tetrakisphosphate 1-kinase (Homo sapiens, UniProt Q13572)","enzyme activity, substrate, ADP detection",,Km,2700 nM
CCCCC(=O)Nc1ccc(-c2ccc3ncn(CCC)c(=O)c3c2)cn1,"Ephrin type-A receptor 7 (EPHA7, Homo sapiens, UniProt Q15375)","binding, competition with immobilised ligand",0.5 µM,remaining binding,100%
NC/C(=C\F)COc1cccc(Cn2c(=S)[nH]c(=O)c3[nH]cnc32)c1,NPY2R,"ligand displacement, radioligand",10 µM,inhibition,< 50%
Cc1cc(O)c(-c2ccc([C@@H](C)CN(C)C)cc2)c2c1[nH]c(=O)c1sccc12,"Microtubule-associated serine/threonine-protein kinase 3 (MAST3, Homo sapiens, UniProt O60307)","enzyme activity, inhibitor",0.1 µM,inhibition,2.4%
